Measurements reported in ChEMBL document CHEMBL4052792, “3-Hydroxykynurenine, a Tryptophan Metabolite Generated during the Infection, Is Active Against Trypanosoma cruzi” (ACS Med Chem Lett, 2017).
pIC50: −log10 of the molar value. Active and inactive are the calls of the source. No cut-off for these calls is given here.

How the values were obtained:
Trypanosoma cruzi [1] = assay: Trypanostatic activity against Trypanosoma cruzi Tulahuen amastigotes infected in BALB/C mouse bone marrow derived macrophages assessed as kinetoplast structure disorganization at 20 uM after 24 hrs by transmission electron microscopic analysis; format: functional
How it was run: (§1)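 Bone marrow-derived macrophages were infected for 24 h, then exposed to 20 μM for 24 h or left untreated. Intracellular amastigote ultrastructure was examined by transmission electron microscopy, covering mitochondrion, nucleus, kinetoplast, flagellum, flagellar pocket, subpellicular microtubules and cytoplasmic structures.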

Trypanosoma cruzi [2] = assay: Trypanocidal activity against Trypanosoma cruzi Tulahuen amastigotes infected in BALB/C mouse bone marrow derived macrophages assessed as parasite infected macrophages at 2000 uM treated for 24 hrs followed by compound washout measured after 48 hrs by immunofluorescence assay (reference value: 26.84 +/- 7.81%); format: functional
PBMC [3] = assay: Cytotoxicity against human PBMC assessed as reduction in cell viability at 0.2 to 2000 uM after 24 hrs by trypan blue exclusion assay; format: cell-based
How it was run: (§2)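 Mammalian cells (human PBMC, Swan 71, Jurkat; bone marrow-derived macrophages; J774) were exposed to 3-HK at 0.2 to 2000 μM for 24 h. Viability was then scored by trypan blue exclusion.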

Trypanosoma cruzi [4] = assay: Trypanocidal activity against Trypanosoma cruzi Tulahuen trypomastigotes infected in BALB/C mouse bone marrow derived macrophages assessed as induction of cell lysis at trypomastigote stage after 24 hrs
Trypanosoma cruzi [5] = assay: Induction of mitochondrial membrane potential reduction in Trypanosoma cruzi Tulahuen trypomastigotes up to 4000 uM after 24 hrs by Rh123/propidium iodide staining-based flow cytometric analysis (reference value: 3.25 +/- 1.66%); format: functional; set-up: scale not given: the % may be the effect or the level left
How it was run: (§3)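 Trypomastigotes were treated with 3-HK for 24 h at 37 °C, then incubated with PI plus Rh123. Rh123 fluorescence was read by flow cytometry in PI-negative (live) parasites. The depolarized fraction was taken as the low-fluorescence M2 population. Index of variation = (treated median − control median)/control median. Three experiments were run.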

Trypanosoma cruzi [6] = assay: Trypanocidal activity against Trypanosoma cruzi Tulahuen amastigotes infected in BALB/C mouse bone marrow derived macrophages assessed as endocytic index at 1800 uM treated for 24 hrs followed by compound washout measured after 48 hrs by immunofluorescence assay (reference value: 213.66 +/- 58.79); format: functional
Trypanosoma cruzi [7] = assay: Trypanostatic activity against Trypanosoma cruzi Tulahuen amastigotes infected in BALB/C mouse bone marrow derived macrophages assessed as effect on flagellar pocket at 20 uM after 24 hrs by transmission electron microscopic analysis; format: functional; how it was run: as §1
PBMC [8] = assay: Cytotoxicity against human PBMC assessed as reduction in cell viability at 1200 to 2000 uM after 48 hrs by trypan blue exclusion assay; format: cell-based
How it was run: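 Human PBMC and Jurkat cells were treated for 48 h with a range of 3-HK concentrations or left untreated. Viable cells were counted under light microscopy by trypan blue exclusion. Data are means ± SD of four independent experiments.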

Trypanosoma cruzi [9] = assay: Trypanostatic activity against Trypanosoma cruzi Tulahuen amastigotes infected in BALB/C mouse bone marrow derived macrophages assessed as effect on flagellum structure at 20 uM after 24 hrs by transmission electron microscopic analysis; format: functional; how it was run: as §1
[10] = Induction of apoptosis in BALB/C mouse BMDM assessed as cells with hypodiploid DNA content at 0.2 uM after 24 hrs by FITC/propidium iodide staining based flow cytometric analysis (reference value: 29.9%); format: functional
Trypanosoma cruzi [11] = assay: Trypanocidal activity against Trypanosoma cruzi Tulahuen trypomastigotes assessed as increase in parasite death up to 72 hrs by trypan blue assay; format: functional
How it was run: (§4)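 Bloodstream trypomastigotes were incubated at 37 °C in culture medium alone or with increasing doses for 24, 48 and 72 h. Parasite death was scored as percentage by trypan blue exclusion. Results are means ± SD of three independent experiments.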

[12] = Induction of apoptosis in BALB/C mouse BMDM assessed as cells with hypodiploid DNA content at 8000 uM after 24 hrs by FITC/propidium iodide staining based flow cytometric analysis (reference value: 29.9%); format: functional
Trypanosoma cruzi [13] = assay: Trypanostatic activity against Trypanosoma cruzi Tulahuen amastigotes infected in BALB/C mouse bone marrow derived macrophages assessed as formation of low electrodense structures in parasite cytoplasm at 20 uM after 24 hrs by transmission electron microscopic analysis; format: functional; how it was run: as §1
Trypanosoma cruzi [14] = assay: Reduction of mitochondrial membrane potential in Trypanosoma cruzi Tulahuen trypomastigotes after 24 hrs by Rh123/PI staining-based flow cytometric analysis; format: functional; how it was run: as §3
Trypanosoma cruzi [15] = assay: Trypanocidal activity against Trypanosoma cruzi Tulahuen amastigotes infected in BALB/C mouse bone marrow derived macrophages assessed as endocytic index at 1500 uM treated for 24 hrs followed by compound washout measured after 48 hrs by immunofluorescence assay (reference value: 213.66 +/- 58.79); format: functional
Trypanosoma cruzi [16] = assay: Trypanocidal activity against Trypanosoma cruzi Tulahuen amastigotes infected in BALB/C mouse bone marrow derived macrophages assessed as endocytic index at 1200 uM treated for 24 hrs followed by compound washout measured after 48 hrs by immunofluorescence assay (reference value: 213.66 +/- 58.79); format: functional
Jurkat = assay: Cytotoxicity against human Jurkat cells assessed as reduction in cell viability at 0.2 to 2000 uM after 24 hrs by trypan blue exclusion assay; format: cell-based; how it was run: as §2
Trypanosoma cruzi [17] = assay: Trypanocidal activity against Trypanosoma cruzi Tulahuen amastigote forms infected in BALB/C mouse bone marrow derived macrophages assessed as decrease in parasite growth at 200 uM after 72 hrs by immunofluorescence assay; format: functional
How it was run: (§5)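 Macrophages were infected with trypomastigotes and treated with 3-HK for 24 h. Immunofluorescence counts were made at 72 h post-infection. Intracellular parasites per 200 cells were expressed relative to medium-treated cultures, and infected cells were counted among 200 macrophages. Data are means ± SD of four independent experiments.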

Trypanosoma cruzi [18] = assay: Trypanocidal activity against Trypanosoma cruzi Tulahuen amastigotes infected in BALB/C mouse bone marrow derived macrophages assessed as decrease in parasite infected macrophages at 200 uM after 72 hrs by immunofluorescence assay; format: functional; how it was run: as §5
Enterococcus faecalis = assay: Antimicrobial activity against vancomycin-resistant Enterococcus faecalis NCTC12201 after 8 hrs; format: functional; conditions: NCTC12201, 8 h
Trypanosoma cruzi [19] = assay: Trypanocidal activity against Trypanosoma cruzi Tulahuen amastigotes infected in BALB/C mouse bone marrow derived macrophages assessed as parasite infected macrophages at 1800 uM treated for 24 hrs followed by compound washout measured after 48 hrs by immunofluorescence assay (reference value: 26.84 +/- 7.81%); format: functional
Trypanosoma cruzi [20] = assay: Trypanocidal activity against Trypanosoma cruzi Tulahuen trypomastigotes assessed as reduction in parasites after 72 hrs by trypan blue assay; format: functional; how it was run: as §4
[21] = Induction of apoptosis in BALB/C mouse BMDM assessed as cells with hypodiploid DNA content at 10000 uM after 24 hrs by FITC/propidium iodide staining based flow cytometric analysis (reference value: 29.9%); format: functional
Trypanosoma cruzi [22] = assay: Trypanocidal activity against Trypanosoma cruzi Tulahuen amastigotes infected in BALB/C mouse bone marrow derived macrophages assessed as parasite infected macrophages at 1200 uM treated for 24 hrs followed by compound washout measured after 48 hrs by immunofluorescence assay (reference value: 26.84 +/- 7.81%); format: functional
Trypanosoma cruzi [23] = assay: Trypanocidal activity against Trypanosoma cruzi Tulahuen amastigotes infected in BALB/C mouse bone marrow derived macrophages assessed as parasite infected macrophages at 0.2 uM treated for 24 hrs followed by compound washout measured after 48 hrs by immunofluorescence assay (reference value: 26.84 +/- 7.81%); format: functional
Trypanosoma cruzi [24] = assay: Trypanocidal activity against Trypanosoma cruzi Tulahuen amastigotes infected in BALB/C mouse bone marrow derived macrophages assessed as reduction in parasite infected macrophages at 0.2 uM after 72 hrs by immunofluorescence assay relative to control; format: functional

For `Nc1c(O)cccc1C(=O)C[C@H](N)C(=O)O`, the Activity (Trypanosoma cruzi [1]) was “Active”, the Activity (Trypanosoma cruzi [2]) was 16.31% and the Activity (PBMC [3]) was “Non-Toxic”. The pIC50 (Trypanosoma cruzi [4]) was 2.92, the Activity (Trypanosoma cruzi [5]) was 8 - 12% and the Activity (Trypanosoma cruzi [6]) was 110.69. The Activity (Trypanosoma cruzi [7]) was “inactive”, the Activity (PBMC [8]) was “Toxic” and the Activity (Trypanosoma cruzi [9]) was “inactive”. For the same compound, the Activity [10] was 27.5%, the Activity (Trypanosoma cruzi [11]) was “Dose-dependent effect” and the Activity [12] was 29.9%. The Activity (Trypanosoma cruzi [13]) was “Active”, the Activity (Trypanosoma cruzi [14]) was “Dose-dependent effect” and the Activity (Trypanosoma cruzi [15]) was 124.36. The Activity (Trypanosoma cruzi [16]) was 106.06, the Activity (Jurkat) was “Non-Toxic” and the Activity (Trypanosoma cruzi [17]) was “Active”. The Activity (Trypanosoma cruzi [18]) was “Active”, the pIC50 (Enterococcus faecalis) was 3.86 to 4.52 and the Activity (Trypanosoma cruzi [19]) was 14.32%. The pIC50 (Trypanosoma cruzi [20]) was 3.70 to 4.70, the Activity [21] was 29.5% and the Activity (Trypanosoma cruzi [22]) was 14.83%. It also gave an Activity (Trypanosoma cruzi [23]) of 10.85% and an inhibition at 0.2 µM (Trypanosoma cruzi [24]) of 59%.
